What was measured:
[1] = biological target: VEGFR2 (vascular endothelial growth factor receptor 2), wild type, TEL fusion (Homo sapiens, UniProt P35968); test: Inhibition of wild type TEL fused VEGFR2 (unknown origin) transfected in mouse BAF3 cells assessed as growth inhibition after 72 hrs by CCK8 assay; type: cell-based; details: mouse BaF3 cells transfected with wild type TEL-fused VEGFR2
[2] = biological target: High affinity nerve growth factor receptor (Homo sapiens, UniProt P04629); test: Inhibition of wild type TEL fused TRKA (unknown origin) transfected in mouse BAF3 cells assessed as growth inhibition after 72 hrs by CCK8 assay; type: cell-based
[3] = Antiproliferative activity in mouse BAF3 cells assessed as growth inhibition after 72 hrs by CCK8 assay; type: cell-based
Outline: (§1)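 TEL- or LMNA-fusion isogenic BaF3 lines grown in RPMI 1640 with 10% FBS and 1% penicillin/streptomycin at 37 °C, 5% CO₂; suspension cells collected by spinning at 800 rpm for 4 min before use; growth inhibition scored as GI₅₀.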

[4] = test system: High affinity nerve growth factor receptor (Homo sapiens), P04629 [G667C]; test: Inhibition of LMNA fused TRKA G667C mutant (unknown origin) transfected in mouse BAF3 cells assessed as growth inhibition after 72 hrs by CCK8 assay; type: cell-based; outline: as §1
[5] = Antitumor activity against human […] cells xenografted in nude mouse assessed as tumor growth inhibition at 80 mg/kg, po administered once daily for 10 days relative to control; type: functional; details: KM12-Luc, 240 h, time 10 day, read-out: TGI
Outline: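 Nu/nu mice given 5 million KM-12-LUC cells in DMEM, 1:1 with matrigel, injected subcutaneously into the right flank; oral gavage started at tumor size 150–200 mm³, 5 mice per group, compound in 0.5% methylcellulose/0.4% Tween 80 in ddH₂O; body weight and tumor volume [(W²×L)/2] measured daily; TGI versus vehicle.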

BaF3 [6] = test: Inhibition of LMNA fused TRKA V573M mutant (unknown origin) transfected in mouse BAF3 cells assessed as growth inhibition after 72 hrs by CCK8 assay; type: cell-based; details: Homo sapiens
BaF3 [7] = test: Antitumor activity against mouse BAF3 cells harboring TEL fused TRKC allografted in nude mouse assessed as tumor growth inhibition at 80 mg/kg, po administered once daily for 10 days relative to control; type: functional; details: 240 h, time 10 day, read-out: TGI
Outline: (§2)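 Nu/nu mice given 1 million BaF3 cells (TEL-TRKA, TEL-TRKB, TEL-TRKC, LMNA-TRKA-F589L or LMNA-TRKA-G667S) in DMEM, 1:1 with matrigel, injected subcutaneously into the right flank; oral gavage began at 200–400 mm³, 5 mice per group, compound in 0.5% methylcellulose/0.4% Tween 80 in ddH₂O, 10 days; tumor volume [(W²×L)/2] and body weight recorded daily; TGI versus vehicle.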

[8] = Antiproliferative activity against human KM-12-LUC cells harboring […] fused TRKA assessed as growth inhibition after 72 hrs by CCK8 assay; type: functional; details: KM12-Luc
Outline: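 KM-12-LUC cells seeded at 3 × 10⁴ cells/mL, incubated overnight at 37 °C, 5% CO₂, then medium replaced with fresh medium containing a range of compound concentrations for 72 h; viability read by CCK-8 absorbance at 450 nm, normalized to DMSO control, GI₅₀ from curve fitting.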

BaF3 [9] = test: Antitumor activity against mouse BAF3 cells harboring TEL fused TRKA allografted in nude mouse assessed as tumor growth inhibition at 80 mg/kg, po administered once daily for 10 days relative to control; type: functional; details: 240 h, time 10 day, read-out: TGI; outline: as §2
BaF3 [10] = test: Inhibition of LMNA fused TRKA F589L mutant (unknown origin) transfected in mouse BAF3 cells assessed as growth inhibition after 72 hrs by CCK8 assay; type: cell-based; details: Homo sapiens; outline: as §1
BaF3 [11] = test: Inhibition of LMNA fused TRKA G667S mutant (unknown origin) transfected in mouse BAF3 cells assessed as growth inhibition after 72 hrs by CCK8 assay; type: cell-based; details: Homo sapiens

High affinity nerve growth factor receptor, sequence (P04629 33-796 limits assumed): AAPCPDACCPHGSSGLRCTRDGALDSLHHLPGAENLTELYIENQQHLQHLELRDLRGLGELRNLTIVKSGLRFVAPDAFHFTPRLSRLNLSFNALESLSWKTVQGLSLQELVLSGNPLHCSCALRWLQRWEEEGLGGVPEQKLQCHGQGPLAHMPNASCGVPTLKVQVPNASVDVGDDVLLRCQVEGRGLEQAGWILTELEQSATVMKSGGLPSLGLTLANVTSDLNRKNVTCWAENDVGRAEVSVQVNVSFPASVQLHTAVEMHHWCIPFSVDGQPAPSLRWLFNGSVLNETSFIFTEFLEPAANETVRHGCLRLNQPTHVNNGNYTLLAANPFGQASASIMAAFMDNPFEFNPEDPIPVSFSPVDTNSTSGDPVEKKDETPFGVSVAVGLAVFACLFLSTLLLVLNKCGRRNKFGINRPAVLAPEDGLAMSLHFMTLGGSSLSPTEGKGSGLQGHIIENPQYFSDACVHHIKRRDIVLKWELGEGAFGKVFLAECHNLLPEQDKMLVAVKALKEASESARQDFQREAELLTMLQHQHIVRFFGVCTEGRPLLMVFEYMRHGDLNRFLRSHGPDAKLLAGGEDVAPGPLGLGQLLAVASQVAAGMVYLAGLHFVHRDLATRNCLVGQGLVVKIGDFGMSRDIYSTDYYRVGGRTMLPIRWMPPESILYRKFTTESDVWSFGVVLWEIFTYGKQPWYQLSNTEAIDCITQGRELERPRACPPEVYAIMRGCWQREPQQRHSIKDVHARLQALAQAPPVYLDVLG
VEGFR2 (vascular endothelial growth factor receptor 2), wild type, TEL fusion, sequence (P35968 whole entry, the tested form may be a part): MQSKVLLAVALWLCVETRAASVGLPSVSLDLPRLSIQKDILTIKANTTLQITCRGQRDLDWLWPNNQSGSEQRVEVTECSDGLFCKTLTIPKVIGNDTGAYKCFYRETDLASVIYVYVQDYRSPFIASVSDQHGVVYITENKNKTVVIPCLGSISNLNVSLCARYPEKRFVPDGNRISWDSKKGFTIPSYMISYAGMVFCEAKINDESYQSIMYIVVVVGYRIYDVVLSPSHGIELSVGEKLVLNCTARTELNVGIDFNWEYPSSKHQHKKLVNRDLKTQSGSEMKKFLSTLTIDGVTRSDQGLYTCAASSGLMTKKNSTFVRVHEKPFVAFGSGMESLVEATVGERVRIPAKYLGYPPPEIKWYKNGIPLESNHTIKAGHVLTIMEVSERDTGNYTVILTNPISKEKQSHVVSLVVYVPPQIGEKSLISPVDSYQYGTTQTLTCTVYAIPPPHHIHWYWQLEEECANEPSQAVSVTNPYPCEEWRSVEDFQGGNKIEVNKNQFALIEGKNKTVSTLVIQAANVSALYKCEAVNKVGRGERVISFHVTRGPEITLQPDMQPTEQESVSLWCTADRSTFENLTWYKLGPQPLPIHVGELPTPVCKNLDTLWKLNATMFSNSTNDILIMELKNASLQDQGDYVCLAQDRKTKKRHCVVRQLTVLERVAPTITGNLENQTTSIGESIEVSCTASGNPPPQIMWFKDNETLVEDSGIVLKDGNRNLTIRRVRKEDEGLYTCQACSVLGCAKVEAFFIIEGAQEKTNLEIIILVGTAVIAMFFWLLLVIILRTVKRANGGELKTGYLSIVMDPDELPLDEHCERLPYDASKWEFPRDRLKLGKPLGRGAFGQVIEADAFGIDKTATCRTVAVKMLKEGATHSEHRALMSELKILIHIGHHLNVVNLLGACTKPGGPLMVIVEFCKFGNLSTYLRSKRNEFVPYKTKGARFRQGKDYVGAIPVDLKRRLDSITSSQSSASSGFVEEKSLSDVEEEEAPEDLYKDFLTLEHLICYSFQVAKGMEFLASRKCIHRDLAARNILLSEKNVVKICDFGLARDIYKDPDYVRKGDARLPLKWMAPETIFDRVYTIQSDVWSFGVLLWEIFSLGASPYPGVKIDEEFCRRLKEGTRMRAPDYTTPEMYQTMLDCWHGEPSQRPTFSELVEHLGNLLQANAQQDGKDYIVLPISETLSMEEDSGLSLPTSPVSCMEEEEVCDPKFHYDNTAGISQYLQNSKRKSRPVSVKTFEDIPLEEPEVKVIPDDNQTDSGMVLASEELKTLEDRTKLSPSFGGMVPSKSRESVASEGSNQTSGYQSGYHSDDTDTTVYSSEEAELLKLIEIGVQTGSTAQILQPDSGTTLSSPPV
High affinity nerve growth factor receptor (Homo sapiens), P04629 [G667C], sequence (P04629 whole entry G667C, looked up, the tested form may be a part): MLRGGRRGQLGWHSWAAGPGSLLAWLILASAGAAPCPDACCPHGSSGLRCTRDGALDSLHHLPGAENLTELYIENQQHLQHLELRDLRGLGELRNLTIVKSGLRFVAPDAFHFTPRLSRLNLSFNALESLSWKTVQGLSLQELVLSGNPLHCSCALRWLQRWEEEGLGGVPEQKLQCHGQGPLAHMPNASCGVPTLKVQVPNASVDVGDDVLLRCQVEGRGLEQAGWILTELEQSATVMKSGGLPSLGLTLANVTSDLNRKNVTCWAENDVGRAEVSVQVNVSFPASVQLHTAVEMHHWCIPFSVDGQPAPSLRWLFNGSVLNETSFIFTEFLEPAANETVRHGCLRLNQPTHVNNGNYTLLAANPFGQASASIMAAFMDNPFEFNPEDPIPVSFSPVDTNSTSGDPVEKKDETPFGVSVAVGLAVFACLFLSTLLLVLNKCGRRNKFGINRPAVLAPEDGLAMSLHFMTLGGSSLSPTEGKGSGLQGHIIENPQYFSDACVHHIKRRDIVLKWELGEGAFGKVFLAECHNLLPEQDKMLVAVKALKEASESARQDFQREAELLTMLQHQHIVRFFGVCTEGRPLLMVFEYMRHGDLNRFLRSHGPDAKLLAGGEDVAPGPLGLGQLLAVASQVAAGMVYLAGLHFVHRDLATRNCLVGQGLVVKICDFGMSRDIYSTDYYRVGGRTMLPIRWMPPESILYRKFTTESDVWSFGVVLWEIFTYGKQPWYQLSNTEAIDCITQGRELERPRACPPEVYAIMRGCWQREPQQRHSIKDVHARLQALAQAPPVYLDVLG

| Structure (SMILES) | GI50 [2] [nM] | GI50 at 72 h [1] [nM] | GI50 at 72 h [3] [nM] | further results |
| --- | --- | --- | --- | --- |
| CN1CCN(Cc2ccc(NC(=O)CCSc3ccc4c(-c5cccnc5)n[nH]c4c3)cc2C(F)(F)F)CC1 | 736 | 9 | – | – |
| Cc1nc(NC(=O)C(C)C)sc1-c1ccc2c(/C=C/c3ccccn3)n[nH]c2c1 | 251 | 181 | 1580 | – |
| Cc1nc(NC(=O)C2CCN(C)CC2)sc1-c1ccc2c(/C=C/c3ccccn3)n[nH]c2c1 | 89 | 2040 | 2510 | – |
| Cc1nc(NC(=O)CN2CCN(C)CC2)sc1-c1ccc2c(-c3cccc(F)c3)n[nH]c2c1 | > 10000 | 1710 | 1740 | – |
| CN1CCN(Cc2ccc(NC(=O)CCSc3ccc4c(/C=C/c5cnccn5)n[nH]c4c3)cc2C(F)(F)F)CC1 | 88 | 2 | 1640 | – |
| Cc1nc(NC(=O)CC2CCNCC2)sc1-c1ccc2c(/C=C/c3ccccn3)n[nH]c2c1 | 116 | 982 | > 10000 | – |
| CN1CCN(Cc2ccc(NC(=O)CC(=O)Nc3ccc4c(/C=C/c5ccccn5)n[nH]c4c3)cc2C(F)(F)F)CC1 | 248 | 4 | 2500 | – |
| Cc1nc(NC(=O)CN2CCN(C)CC2)sc1-c1ccc2c(-c3cnc(N)nc3)n[nH]c2c1 | 752 | 5630 | > 10000 | – |
| Cc1nc(NC(=O)CC2CCCNC2)sc1-c1ccc2c(/C=C/c3ccccn3)n[nH]c2c1 (stereo not given) | 300 | 1930 | 8350 | – |
| Cc1nc(NC(=O)CN2CCN(C)CC2)sc1-c1ccc2c(-c3ccn(C)n3)n[nH]c2c1 | 73 | 351 | 1530 | – |
| CN1CCN(Cc2ccc(C(=O)Nc3cccc(Sc4ccc5c(/C=C/c6ccccn6)n[nH]c5c4)c3)cc2C(F)(F)F)CC1 | 920 | 13 | 1260 | – |
| Cc1n[nH]c2cc(SCCC(=O)Nc3ccc(CN4CCN(C)CC4)c(C(F)(F)F)c3)ccc12 | 729 | 9 | – | – |
| Cc1nc(NC(=O)C2CCNCC2)sc1-c1ccc2c(/C=C/c3ccccn3)n[nH]c2c1 | 145 | 3050 | 8710 | – |
| Cc1ccc(-c2n[nH]c3cc(SCCC(=O)Nc4ccc(CN5CCN(C)CC5)c(C(F)(F)F)c4)ccc23)cn1 | 516 | 1 | – | – |
| CN1CCN(Cc2ccc(C(=O)NCCCSc3ccc4c(/C=C/c5ccccn5)n[nH]c4c3)cc2C(F)(F)F)CC1 | 370 | 1 | – | – |
| CN1CCN(Cc2ccc(NC(=O)NCCSc3ccc4c(/C=C/c5ccccn5)n[nH]c4c3)cc2C(F)(F)F)CC1 | 646 | 42 | – | – |
| CN1CCN(Cc2ccc(C(=O)NCCSc3ccc4c(/C=C/c5ccccn5)n[nH]c4c3)cc2C(F)(F)F)CC1 | 370 | 41 | 4400 | – |
| Cc1nc(NC(=O)CN2CCN(C)CC2)sc1-c1ccc2c(-c3cccnc3)n[nH]c2c1 | 251 | 2630 | 5130 | – |
| CN1CCN(Cc2ccc(NC(=O)CCSc3ccc4c(-c5ccncc5)n[nH]c4c3)cc2C(F)(F)F)CC1 | 448 | 1 | – | – |
| O=C(Nc1cnn2ccc(N3CCC[C@@H]3c3cc(F)ccc3F)nc12)N1CC[C@H](O)C1 [LAROTRECTINIB] | – | – | > 10000 | GI50 [4]: 602 nM; inhibition in vivo at 80 mg/kg/day [5]: 78.9%; GI50 (BaF3 [6]): 258 nM; inhibition in vivo at 80 mg/kg/day (BaF3 [7]): 33.8%; GI50 [8]: 11 nM; inhibition in vivo at 80 mg/kg/day (BaF3 [9]): 38.5%; GI50 (BaF3 [10]): 102 nM; GI50 (BaF3 [11]): 148 nM |
| CC(=O)Nc1nc(C)c(-c2ccc3c(/C=C/c4ccccn4)n[nH]c3c2)s1 | 4310 | 301 | 5240 | – |

Further lines, with some results ahead:

| GI50 [2] [nM] | Structure (SMILES) | GI50 at 72 h [1] [nM] | GI50 at 72 h [3] [nM] | further results |
| --- | --- | --- | --- | --- |
| 68 | Cc1nc(NC(=O)C(N)Cc2ccccc2)sc1-c1ccc2c(/C=C/c3ccccn3)n[nH]c2c1 (stereo not given) | 97 | 708 | – |
| 33 | Cc1nc(NC(=O)Cc2cccc3ccccc23)sc1-c1ccc2c(/C=C/c3ccccn3)n[nH]c2c1 | 15 | 3690 | – |
| 2 | Cc1nc(NC(=O)Cc2cccc(Cl)c2)sc1-c1ccc2c(/C=C/c3ccccn3)n[nH]c2c1 | 10 | 4100 | – |
| 63 | CN1CCN(Cc2ccc(NC(=O)CCSc3ccc4c(/C=C/c5ccccn5)n[nH]c4c3)cc2C(F)(F)F)CC1 | 2 | – | – |
| 32 | Cc1nc(NC(=O)CC2CCN(C)CC2)sc1-c1ccc2c(/C=C/c3ccccn3)n[nH]c2c1 | 570 | 1560 | – |
| 3 | Cc1nc(NC(=O)c2cccc(C(F)(F)F)c2)sc1-c1ccc2c(/C=C/c3ccccn3)n[nH]c2c1 | 5 | > 10000 | – |
| 40 | COc1ccc(CC(=O)Nc2nc(C)c(-c3ccc4c(/C=C/c5ccccn5)n[nH]c4c3)s2)cc1OC | 19 | 4870 | – |
| 3 | Cc1nc(NC(=O)Nc2cccc(C(F)(F)F)c2)sc1-c1ccc2c(/C=C/c3ccccn3)n[nH]c2c1 | 4 | 105 | – |
| 8 | Cc1nc(NC(=O)c2ccc(CN3CCN(C)CC3)cc2)sc1-c1ccc2c(/C=C/c3ccccn3)n[nH]c2c1 | 12 | 1460 | – |
| 18 | CN1CCN(Cc2ccc(NC(=O)CCSc3ccc4c(/C=C/c5ccncc5)n[nH]c4c3)cc2C(F)(F)F)CC1 | 2 | 543 | – |
| 2 | Cc1nc(NC(=O)Cc2cccc(C(F)(F)F)c2)sc1-c1ccc2c(/C=C/c3ccccn3)n[nH]c2c1 | 13 | 2310 | – |
| 54 | Cc1nc(NC(=O)CN2CCN(C)CC2)sc1-c1ccc2c(-c3cncc(F)c3)n[nH]c2c1 | 1800 | 1690 | – |
| 62 | CN1CCN(Cc2ccc(NC(=O)Nc3cccc(Sc4ccc5c(/C=C/c6ccccn6)n[nH]c5c4)c3)cc2C(F)(F)F)CC1 | 15 | 3090 | – |
| 13 | CSCCC(N)C(=O)Nc1nc(C)c(-c2ccc3c(/C=C/c4ccccn4)n[nH]c3c2)s1 (stereo not given) | 101 | 594 | – |
| 35 | COCCOCC(=O)Nc1nc(C)c(-c2ccc3c(/C=C/c4ccccn4)n[nH]c3c2)s1 | 1780 | 1070 | – |
| 18 | Cc1nc(NC(=O)CN2CCN(CCO)CC2)sc1-c1ccc2c(/C=C/c3ccccn3)n[nH]c2c1 | 81 | 1020 | – |

— ChEMBL document CHEMBL4765452, “Discovery of (E)-N-(4-methyl-5-(3-(2-(pyridin-2-yl)vinyl)-1H-indazol-6-yl)thiazol-2-yl)-2-(4-methylpiperazin-1-yl)acetamide (IHMT-TRK-284) as a novel orally available type II TRK kinase inhibitor capable of overcoming multiple resistant mutants” (Eur J Med Chem, 2020)
